In PMC6474823 (Molecular cell, 2019):

Target: Hck^3D V284C (Homo sapiens, UniProt P08631, V276C)
Test: Inhibitor IC50 determination, fluorescent SFK peptide kinase assay
Type: biochemical
Details: 1 mM ATP
Method in brief: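 Kinase concentrations were set in the linear range by prior titration: Src3D WT or V284C at 7.5 nM, Hck3D WT or V284C at 5 nM. Kinase was incubated 30 min with test compound (30 μM top, 3-fold serial dilutions, 10 points) and 1 mM ATP in HEPES pH 7.5 buffer with MgCl2, EGTA, BSA, vanadate and BME. Then 20 μM pyrene-labelled SFK peptide was added for 2 h. Fluorescence was read at ex 344/em 405 nm, in triplicate.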

Chain of Hck^3D V284C (P08631 81-526 V276C): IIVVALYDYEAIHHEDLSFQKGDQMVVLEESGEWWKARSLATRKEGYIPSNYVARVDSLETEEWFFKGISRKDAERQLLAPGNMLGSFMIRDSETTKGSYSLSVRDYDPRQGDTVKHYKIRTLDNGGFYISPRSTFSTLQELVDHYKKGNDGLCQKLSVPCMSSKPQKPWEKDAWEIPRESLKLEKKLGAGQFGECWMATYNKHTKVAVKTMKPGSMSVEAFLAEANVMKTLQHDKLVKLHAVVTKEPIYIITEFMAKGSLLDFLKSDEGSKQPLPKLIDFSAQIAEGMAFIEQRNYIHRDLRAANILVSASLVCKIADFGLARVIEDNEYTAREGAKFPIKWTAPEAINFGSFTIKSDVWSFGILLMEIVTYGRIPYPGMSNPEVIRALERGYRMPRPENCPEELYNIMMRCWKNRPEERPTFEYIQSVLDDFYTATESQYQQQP

Compound: CNC(=O)C(C#N)=Cc1c(C#Cc2cc(NC(=O)c3cccc(C(F)(F)F)c3)ccc2C)c2cncnc2n1CCOC [compound 3, (E)- and (Z)-N-(3-((6-(2-cyano-3-(methylamino)-3-oxoprop-1-en-1-yl)-7-(2-methoxyethyl)-7H-pyrrolo[2,3-d]pyrimidin-5-yl)ethynyl)-4-methylphenyl)-3-(trifluoromethyl)benzamide]
- inhibition of Hck V284C (IC50, Figure 4C): potently inhibited
